In brackets after ≈: the same amount, converted by molar mass.
Test system: Influenza A virus
Assay: Antiviral activity against influenza A virus infected in dog MDCK cells assessed as reduction in virus-induced cytopathic effect incubated for 3 to 6 days by light microscopic analysis
Format: functional, organism-based
Settings: Influenza A virus, MDCK
Method in brief: (§1)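 MDCK cells, subconfluent, received influenza A or B virus together with serial compound dilutions. Incubated 3–6 days at 35 °C.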

SMILES	EC50
CCCNC(=S)NNC(=O)c1[nH]c2ccc(F)cc2c1-c1ccccc1	> 100 µg/mL

Test system: MT4
Assay: Cytotoxicity against human MT4 cells assessed as reduction in cell viability incubated for 3 to 6 days by MTS assay
Format: cell-based
Settings: time 3-6 day
Method in brief: (§2)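 CRFK or MT4 cells were exposed to serial compound dilutions alongside the antiviral assays for 3–6 days at 37 °C.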

SMILES	CC50
CCCNC(=S)NNC(=O)c1[nH]c2ccc(F)cc2c1-c1ccccc1	11 µg/mL (≈ 29.7 µM)

Test system: Human immunodeficiency virus 2
Assay: Antiviral activity against Human immunodeficiency virus 2 infected in human MT4 cells assessed as reduction in virus-induced cytopathic effect incubated for 3 to 6 days by light microscopic analysis
Format: functional, organism-based
Settings: Human immunodeficiency virus 2, MT4

SMILES	EC50
CCCNC(=S)NNC(=O)c1[nH]c2ccc(F)cc2c1-c1ccccc1	> 100 µg/mL

Test system: not listed separately
Assay: Cytotoxicity against human HeLa cells assessed as changes in cell morphology incubated for 3 to 6 days by light microscopic analysis
Format: cell-based
Settings: time 3-6 day
Method in brief: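 Uninfected subconfluent cells (Vero or HeLa, as named) exposed to serial compound dilutions in parallel with the CPE assays, 37 °C, 3–6 days. Cell morphology examined by light microscopy; MCC = minimal concentration causing microscopically detectable changes in morphology.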

SMILES	MCC
CCCNC(=S)NNC(=O)c1[nH]c2ccc(F)cc2c1-c1ccccc1	20 µg/mL

Test system: not listed separately
Assay: Cytotoxicity against human HEL cells assessed as changes in cell morphology incubated for 3 to 6 days by light microscopy
Format: cell-based
Settings: time 3-6 day
Method in brief: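 Human embryonic lung fibroblasts incubated with serial compound dilutions alongside the antiviral assays, 37 °C, 3–6 days. Morphology inspected by light microscopy; minimal cytotoxic concentration taken as lowest concentration giving minimal morphological change.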

SMILES	MCC
CCCNC(=S)NNC(=O)c1[nH]c2ccc(F)cc2c1-c1ccccc1	20 µg/mL

Test system: Vaccinia virus
Assay: Antiviral activity against Vaccinia virus infected in human HEL cells assessed as reduction in virus-induced cytopathic effect incubated for 3 to 6 days by light microscopic analysis
Format: functional, organism-based
Settings: Orthopoxvirus vaccinia

SMILES	EC50
CCCNC(=S)NNC(=O)c1[nH]c2ccc(F)cc2c1-c1ccccc1	> 100 µg/mL

Test system: Sindbis virus
Assay: Antiviral activity against Sindbis virus infected in African green monkey Vero cells assessed as reduction in virus-induced cytopathic effect incubated for 3 to 6 days by light microscopic analysis
Format: functional, organism-based
Settings: not given
Method in brief: (§3)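 CPE reduction assay: virus and serial compound dilutions added together to subconfluent HeLa (vesicular stomatitis, Coxsackie B4, respiratory syncytial) or Vero (Coxsackie B4, Sindbis, Punta Toro) cultures. Incubated 3–6 days at 37 °C. […] Mean ± SEM of three independent tests.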

SMILES	EC50
CCCNC(=S)NNC(=O)c1[nH]c2ccc(F)cc2c1-c1ccccc1	6.5 µg/mL (≈ 17.5 µM)

Test system: Felid alphaherpesvirus 1
Assay: Antiviral activity against Feline herpesvirus infected in cat CRFK cells assessed as reduction in virus-induced cytopathic effect incubated for 3 to 6 days by light microscopic analysis
Format: functional, organism-based
Settings: Felid alphaherpesvirus 1, CRFK

SMILES	EC50
CCCNC(=S)NNC(=O)c1[nH]c2ccc(F)cc2c1-c1ccccc1	> 100 µg/mL

Test system: Human alphaherpesvirus 2
Assay: Antiviral activity against Herpes simplex virus 2 infected in human HEL cells assessed as reduction in virus-induced cytopathic effect incubated for 3 to 6 days by light microscopic analysis
Format: functional, cell-based
Settings: Human alphaherpesvirus 2, HEL

SMILES	EC50
CCCNC(=S)NNC(=O)c1[nH]c2ccc(F)cc2c1-c1ccccc1	> 100 µg/mL

Test system: not listed separately
Assay: Cytotoxicity against dog MDCK cells assessed as changes in cell morphology incubated for 3 to 6 days by light microscopy
Format: cell-based, Canis lupus familiaris
Settings: time 3-6 day

SMILES	MCC
CCCNC(=S)NNC(=O)c1[nH]c2ccc(F)cc2c1-c1ccccc1	0.8 µg/mL

Test system: Human alphaherpesvirus 1
Assay: Antiviral activity against Herpes simplex virus 1 infected in human HEL cells assessed as reduction in virus-induced cytopathic effect incubated for 3 to 6 days by light microscopic analysis
Format: functional, cell-based
Settings: Human alphaherpesvirus 1, HEL

SMILES	EC50
CCCNC(=S)NNC(=O)c1[nH]c2ccc(F)cc2c1-c1ccccc1	> 100 µg/mL

Test system: Mammalian orthoreovirus 1
Assay: Antiviral activity against Mammalian orthoreovirus 1 infected in African green monkey Vero cells assessed as reduction in virus-induced cytopathic effect incubated for 3 to 6 days by light microscopic analysis
Format: functional, organism-based
Settings: Mammalian orthoreovirus 1, Vero

SMILES	EC50
CCCNC(=S)NNC(=O)c1[nH]c2ccc(F)cc2c1-c1ccccc1	> 100 µg/mL

Test system: Punta Toro virus
Assay: Antiviral activity against Punta Toro virus infected in African green monkey Vero cells assessed as reduction in virus-induced cytopathic effect incubated for 3 to 6 days by light microscopic analysis
Format: functional, organism-based
Settings: not given
Method in brief: as §3

SMILES	EC50
CCCNC(=S)NNC(=O)c1[nH]c2ccc(F)cc2c1-c1ccccc1	> 100 µg/mL

Test system: Human respirovirus 3
Assay: Antiviral activity against Human parainfluenza virus 3 infected in African green monkey Vero cells assessed as reduction in virus-induced cytopathic effect incubated for 3 to 6 days by light microscopic analysis
Format: functional, organism-based
Settings: Human respirovirus 3, Vero

SMILES	EC50
CCCNC(=S)NNC(=O)c1[nH]c2ccc(F)cc2c1-c1ccccc1	> 100 µg/mL

Test system: Coxsackievirus B4
Assay: Antiviral activity against Human coxsackievirus B4 infected in African green monkey Vero cells assessed as reduction in virus-induced cytopathic effect incubated for 3 to 6 days by light microscopic analysis
Format: functional, organism-based
Settings: Enterovirus B
Method in brief: as §3

SMILES	EC50
CCCNC(=S)NNC(=O)c1[nH]c2ccc(F)cc2c1-c1ccccc1	1.8 µg/mL (≈ 4.86 µM)

Test system: Feline coronavirus
Assay: Antiviral activity against Feline coronavirus infected in cat CRFK cells assessed as reduction in virus-induced cytopathic effect incubated for 3 to 6 days by light microscopic analysis
Format: functional, organism-based
Settings: Alphacoronavirus 1, CRFK

SMILES	EC50
CCCNC(=S)NNC(=O)c1[nH]c2ccc(F)cc2c1-c1ccccc1	> 100 µg/mL

Test system: Influenza B virus
Assay: Antiviral activity against influenza B virus infected in dog MDCK cells assessed as reduction in virus-induced cytopathic effect incubated for 3 to 6 days by light microscopic analysis
Format: functional, organism-based
Settings: not given
Method in brief: as §1

SMILES	EC50
CCCNC(=S)NNC(=O)c1[nH]c2ccc(F)cc2c1-c1ccccc1	> 100 µg/mL

Test system: not listed separately
Assay: Selectivity index, ratio of MCC for human HeLa cells to EC50 for Human coxsackievirus B4 infected in human HeLa cells
Format: toxicity, cell-based
Settings: not given
Method in brief: (§4)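 HeLa cells infected concurrently with addition of serial compound dilutions, 3–6 days at 37 °C. CPE inhibition scored microscopically for EC50; MCC from minimal alteration of cell morphology by microscopy; index = MCC divided by EC50.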

SMILES	selectivity ratio
CCCNC(=S)NNC(=O)c1[nH]c2ccc(F)cc2c1-c1ccccc1	18

Test system: Respiratory syncytial virus
Assay: Antiviral activity against Respiratory syncytial virus infected in human HeLa cells assessed as reduction in virus-induced cytopathic effect incubated for 3 to 6 days by light microscopic analysis
Format: functional, organism-based
Settings: not given
Method in brief: as §3

SMILES	EC50
CCCNC(=S)NNC(=O)c1[nH]c2ccc(F)cc2c1-c1ccccc1	≥ 2.3 µg/mL

Test system: not listed separately
Assay: Selectivity index, ratio of MCC for human HeLa cells to EC50 for Respiratory syncytial virus infected in human HeLa cells
Format: toxicity, cell-based
Settings: not given
Method in brief: as §4

SMILES	selectivity ratio
CCCNC(=S)NNC(=O)c1[nH]c2ccc(F)cc2c1-c1ccccc1	≥ 9

Test system: not listed separately
Assay: Cytotoxicity against cat CRFK cells assessed as reduction in cell viability incubated for 3 to 6 days by MTS assay
Format: cell-based, Felis catus
Settings: crfk, time 3-6 day
Method in brief: as §2

SMILES	CC50
CCCNC(=S)NNC(=O)c1[nH]c2ccc(F)cc2c1-c1ccccc1	9.7 µg/mL (≈ 26.2 µM)

Test system: Coxsackievirus B4
Assay: Antiviral activity against Human coxsackievirus B4 infected in human HeLa cells assessed as reduction in virus-induced cytopathic effect incubated for 3 to 6 days by light microscopic analysis
Format: functional, organism-based
Settings: Enterovirus B
Method in brief: as §3

SMILES	EC50
CCCNC(=S)NNC(=O)c1[nH]c2ccc(F)cc2c1-c1ccccc1	1.1 µg/mL (≈ 2.97 µM)

Test system: Human immunodeficiency virus 1
Assay: Antiviral activity against Human immunodeficiency virus 1 infected in human MT4 cells assessed as reduction in virus-induced cytopathic effect incubated for 3 to 6 days by light microscopic analysis
Format: functional, organism-based
Settings: Human immunodeficiency virus 1, MT4

SMILES	EC50
CCCNC(=S)NNC(=O)c1[nH]c2ccc(F)cc2c1-c1ccccc1	> 100 µg/mL

Test system: Vesicular stomatitis virus
Assay: Antiviral activity against Vesicular stomatitis virus infected in human HeLa cells assessed as reduction in virus-induced cytopathic effect incubated for 3 to 6 days by light microscopic analysis
Format: functional, organism-based
Settings: not given
Method in brief: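 CPE reduction assay: virus and serial compound dilutions added together to subconfluent HeLa (vesicular stomatitis, Coxsackie B4, respiratory syncytial) or Vero (Coxsackie B4, Sindbis, Punta Toro) cultures. Incubated 3–6 days at 37 °C. Mean ± SEM of three independent tests.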

SMILES	EC50
CCCNC(=S)NNC(=O)c1[nH]c2ccc(F)cc2c1-c1ccccc1	> 100 µg/mL

Test system: not listed separately
Assay: Selectivity index, ratio of MCC for African green monkey Vero cells to EC50 for Human coxsackievirus B4 infected in African green monkey Vero cells
Format: toxicity
Settings: not given

SMILES	selectivity ratio
CCCNC(=S)NNC(=O)c1[nH]c2ccc(F)cc2c1-c1ccccc1	56

Test system: not listed separately
Assay: Selectivity index, ratio of MCC for African green monkey Vero cells to EC50 for Sindbis virus infected in African green monkey Vero cells
Format: toxicity
Settings: not given

SMILES	selectivity ratio
CCCNC(=S)NNC(=O)c1[nH]c2ccc(F)cc2c1-c1ccccc1	15

Reference: ChEMBL document CHEMBL4715693, “Synthesis and antiviral properties of novel indole-based thiosemicarbazides and 4-thiazolidinones” (Bioorg Med Chem, 2016)
